Source: BindingDB's records for doi:10.1016/j.bmc.2018.07.042 (Human Biomolecular Research Institute, 2018)
pEC50: −log10 of the molar value.

Tests used:
[1] = target: T1, Cellular tumor antigen p53 (Homo sapiens, UniProt P04637); assay: Induction of p53 transcriptional activity (unknown origin) expressed in HEK293 cells coexpressing TK-driven Rluc after 20 to 22 hrs by luciferase reporter gene assay
Outline: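 Transient transfection of HEK-293 cells with a p53-Luc vector (13x p53-binding consensus response element) plus TK-driven Renilla luciferase for normalization. Protocol was as for the Wnt reporter, but final serum was 2.5%. Cells were treated or given DMSO for 20-22 h in triplicate. Firefly/Renilla signal relative to DMSO was fit by nonlinear regression for […].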

[2] = target: T1, Cellular tumor antigen p53; assay: Activation of p53 in human MCF7 cell lysates assessed as increase in total p53 protein level by Western blot analysis

T1 sequence (P04637 whole entry): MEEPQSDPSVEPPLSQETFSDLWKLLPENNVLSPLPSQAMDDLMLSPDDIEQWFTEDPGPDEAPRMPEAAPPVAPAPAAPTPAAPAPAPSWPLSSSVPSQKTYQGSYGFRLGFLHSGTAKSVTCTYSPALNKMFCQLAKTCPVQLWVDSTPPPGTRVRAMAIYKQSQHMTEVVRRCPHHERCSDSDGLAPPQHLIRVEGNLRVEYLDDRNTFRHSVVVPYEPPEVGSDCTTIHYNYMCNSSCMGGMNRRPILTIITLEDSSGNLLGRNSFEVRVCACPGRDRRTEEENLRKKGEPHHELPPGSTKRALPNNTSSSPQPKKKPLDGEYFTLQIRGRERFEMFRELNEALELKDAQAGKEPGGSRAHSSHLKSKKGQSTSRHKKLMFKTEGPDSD

How did the pEC50 [1] turn out when COc1ccc2c(c1)N(C)CCN2S(=O)(=O)c1ccc(N2CCCC2=O)cc1 was run?
Its pEC50 is 8.40.

How did the pEC50 [2] turn out when CN1CCN(S(=O)(=O)c2ccc(N3CCCC3=O)cc2)c2ccccc21 was run?
The pEC50 was 7.74.

And the pEC50 [1]?
The pEC50 was 8.70.

O=S(=O)(c1ccc(-n2cncn2)cc1)N1CCCc2ccccc21 was tested. Which pEC50 [1] did it give?
The pEC50 was less than 5.30.

How did the pEC50 [1] turn out when Cc1ccc2c(c1)CCCN2S(=O)(=O)c1ccc(N2CCCC2=O)cc1 was run?
Its pEC50 is 8.40.

O=C1CCCN1c1ccc(S(=O)(=O)N2CCCc3ccccc32)cc1 was tested. Which pEC50 [1] did it give?
The pEC50 was 7.92.

COc1ccc2c(c1)CCCN2S(=O)(=O)c1ccc(N2CCCC2=O)cc1 was tested. Which pEC50 [1] did it give?
Its pEC50 is 8.05.

CN1CCN(S(=O)(=O)c2ccc(N3CCC=N3)cc2)c2ccccc21 was tested. Which pEC50 [1] did it give?
Its pEC50 is 7.13.

CC(C)(C)c1ccc2c(c1)CCCN2S(=O)(=O)c1ccc(N2CCCC2=O)cc1 was tested. Which pEC50 [1] did it give?
Its pEC50 is 6.82.

With CCCN(c1ccccc1)S(=O)(=O)c1ccc(N2CCCC2=O)cc1 as the compound, how does the pEC50 [1] read?
Its pEC50 is 6.80.

With CN1CCN(S(=O)(=O)c2ccc(N3CCCC3)cc2)c2ccccc21 as the compound, how does the pEC50 [1] read?
The pEC50 was 7.19.
